ChEMBL document CHEMBL2086252, “Syntheses and evaluation of anticonvulsant activity of novel branched alkyl carbamates” (J Med Chem, 2012)
Active and inactive are the calls of the source. No cut-off for these calls is given here.

How the values were obtained:
[1] = test system: Rattus norvegicus; experiment: Anticonvulsant activity in Sprague-Dawley albino rat assessed as protection against maximal electroshock-induced seizures at 30 mg/kg, po after 30 mins; type: functional, organism-based; design: dose 30 mg/kg
In short: (§1)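 Rats dosed orally. Anti-MES protection was scored as animals protected over animals tested at each time after dosing. Neurotoxicity was scored as motor impairment or sedation, as animals affected over animals tested.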

[2] = test system: Rattus norvegicus; experiment: Neurotoxicity in pilocarpine-induced status epilepticus Sprague-Dawley albino rat model assessed as minimal motor impairment at 300 mg/kg, ip after 0.25 hr by rotarod test; type: toxicity, organism-based; design: dose 300 mg/kg, route intraperitoneal; settings: in vivo
In short: (§2)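 Rat pilocarpine status epilepticus model: test carbamate given at 0 or 30 min after the first observed Racine stage 3 motor seizure, which marks SE onset. Neurotoxicity was scored within the same model.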

[3] = test system: Mus musculus; experiment: Neurotoxicity in albino CF1 mouse assessed as minimal motor impairment at 30 mg/kg, ip after 4 hrs by rotarod test; type: toxicity, organism-based; design: dose 30 mg/kg, route intraperitoneal; settings: in vivo
In short: (§3)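 Mice dosed ip at 30, 100 or 300 mg/kg, then tested 0.5 h and 4 h after administration in the MES or scMet test. Protection was recorded as animals protected over animals tested. Neurotoxicity was recorded as motor impairment or sedation, as animals affected over animals tested.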

[4] = test system: Mus musculus; experiment: Anticonvulsant activity in albino CF1 mouse assessed as protection against subcutaneous metrazol-induced seizures at 300 mg/kg, ip after 0.5 hrs; type: functional, organism-based; design: dose 300 mg/kg; in short: as §3
[5] = test system: Rattus norvegicus; experiment: Neurotoxicity in pilocarpine-induced status epilepticus Sprague-Dawley albino rat model assessed as minimal motor impairment at 100 mg/kg, ip after 2 hrs by rotarod test; type: toxicity, organism-based; design: dose 100 mg/kg, route intraperitoneal; settings: in vivo
[6] = test system: Mus musculus; experiment: Anticonvulsant activity in albino CF1 mouse assessed as protection against maximal electroshock-induced seizures at 300 mg/kg, ip after 4 hrs; type: functional, organism-based; design: dose 300 mg/kg; in short: as §3
[7] = test system: Mus musculus; experiment: Neurotoxicity in albino CF1 mouse assessed as minimal motor impairment at 30 mg/kg, ip after 0.5 hrs by rotarod test; type: toxicity, organism-based; design: dose 30 mg/kg, route intraperitoneal; settings: in vivo; in short: as §3
[8] = test system: Rattus norvegicus; experiment: Neurotoxicity in pilocarpine-induced status epilepticus Sprague-Dawley albino rat model assessed as minimal motor impairment at 300 mg/kg, ip after 1 hr by rotarod test; type: toxicity, organism-based; design: dose 300 mg/kg, route intraperitoneal; settings: in vivo; in short: as §2
[9] = test system: Mus musculus; experiment: Anticonvulsant activity in albino CF1 mouse assessed as protection against maximal electroshock-induced seizures at 30 mg/kg, ip after 0.5 hrs; type: functional, organism-based; design: dose 30 mg/kg; in short: as §3
[10] = test system: Mus musculus; experiment: Anticonvulsant activity in albino CF1 mouse assessed as protection against maximal electroshock-induced seizures at 300 mg/kg, ip after 0.5 hrs; type: functional, organism-based; design: dose 300 mg/kg; in short: as §3
[11] = test system: Mus musculus; experiment: Anticonvulsant activity in albino CF1 mouse assessed as protection against maximal electroshock-induced seizures at 100 mg/kg, ip after 4 hrs; type: functional, organism-based; design: dose 100 mg/kg; in short: as §3
[12] = test system: Rattus norvegicus; experiment: Neurotoxicity in pilocarpine-induced status epilepticus Sprague-Dawley albino rat model assessed as minimal motor impairment at 100 mg/kg, ip after 0.5 hrs by rotarod test; type: toxicity, organism-based; design: dose 100 mg/kg, route intraperitoneal; settings: in vivo
[13] = test system: Rattus norvegicus; experiment: Anticonvulsant activity in Sprague-Dawley albino rat assessed as protection against pilocarpine-induced status epilepticus at 200 mg/kg, ip; type: functional, organism-based; design: dose 200 mg/kg
In short: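 Pilocarpine status epilepticus model in rats. Number and severity of convulsive seizures were observed behaviourally.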

[14] = test system: Rattus norvegicus; experiment: Neurotoxicity in pilocarpine-induced status epilepticus Sprague-Dawley albino rat model assessed as minimal motor impairment at 300 mg/kg, ip after 0.5 hrs by rotarod test; type: toxicity, organism-based; design: dose 300 mg/kg, route intraperitoneal; settings: in vivo; in short: as §2
[15] = test system: Rattus norvegicus; experiment: Anticonvulsant activity in Sprague-Dawley albino rat assessed as protection against maximal electroshock-induced seizures at 30 mg/kg, po after 2 hrs; type: functional, organism-based; design: dose 30 mg/kg; in short: as §1
[16] = test system: Mus musculus; experiment: Neurotoxicity in albino CF1 mouse assessed as minimal motor impairment at 100 mg/kg, ip after 0.5 hrs by rotarod test; type: toxicity, organism-based; design: dose 100 mg/kg, route intraperitoneal; settings: in vivo; in short: as §3
[17] = test system: Rattus norvegicus; experiment: Neurotoxicity in pilocarpine-induced status epilepticus Sprague-Dawley albino rat model assessed as minimal motor impairment at 100 mg/kg, ip after 1 hr by rotarod test; type: toxicity, organism-based; design: dose 100 mg/kg, route intraperitoneal; settings: in vivo
[18] = test system: Rattus norvegicus; experiment: Neurotoxicity in pilocarpine-induced status epilepticus Sprague-Dawley albino rat model assessed as minimal motor impairment at 300 mg/kg, ip after 2 hrs by rotarod test; type: toxicity, organism-based; design: dose 300 mg/kg, route intraperitoneal; settings: in vivo; in short: as §2
[19] = test system: Rattus norvegicus; experiment: Anticonvulsant activity in Sprague-Dawley albino rat assessed as protection against maximal electroshock-induced seizures at 30 mg/kg, po after 1 hr; type: functional, organism-based; design: dose 30 mg/kg; in short: as §1
[20] = test system: Mus musculus; experiment: Anticonvulsant activity in albino CF1 mouse assessed as protection against subcutaneous metrazol-induced seizures at 100 mg/kg, ip after 4 hrs; type: functional, organism-based; design: dose 100 mg/kg; in short: as §3
[21] = test system: Mus musculus; experiment: Neurotoxicity in albino CF1 mouse assessed as minimal motor impairment at 300 mg/kg, ip after 4 hrs by rotarod test; type: toxicity, organism-based; design: dose 300 mg/kg, route intraperitoneal; settings: in vivo; in short: as §3
[22] = test system: Mus musculus; experiment: Anticonvulsant activity in albino CF1 mouse assessed as protection against subcutaneous metrazol-induced seizures at 300 mg/kg, ip after 4 hrs; type: functional, organism-based; design: dose 300 mg/kg; in short: as §3
[23] = test system: Rattus norvegicus; experiment: Neurotoxicity in Sprague-Dawley albino rat assessed as minimal motor impairment at 30 mg/kg, po by rotarod test; type: toxicity, organism-based; design: dose 30 mg/kg, route oral; settings: in vivo; in short: as §1
[24] = test system: Mus musculus; experiment: Anticonvulsant activity in albino CF1 mouse assessed as protection against maximal electroshock-induced seizures at 100 mg/kg, ip after 0.5 hrs; type: functional, organism-based; design: dose 100 mg/kg; in short: as §3
[25] = test system: Mus musculus; experiment: Anticonvulsant activity in albino CF1 mouse assessed as protection against subcutaneous metrazol-induced seizures at 30 mg/kg, ip after 0.5 hrs; type: functional, organism-based; design: dose 30 mg/kg; in short: as §3
[26] = test system: Mus musculus; experiment: Anticonvulsant activity in albino CF1 mouse assessed as protection against subcutaneous metrazol-induced seizures at 100 mg/kg, ip after 0.5 hrs; type: functional, organism-based; design: dose 100 mg/kg; in short: as §3
[27] = test system: Mus musculus; experiment: Anticonvulsant activity in albino CF1 mouse assessed as protection against subcutaneous metrazol-induced seizures at 30 mg/kg, ip after 4 hrs; type: functional, organism-based; design: dose 30 mg/kg; in short: as §3
[28] = test system: Rattus norvegicus; experiment: Neurotoxicity in pilocarpine-induced status epilepticus Sprague-Dawley albino rat model assessed as minimal motor impairment at 100 mg/kg, ip after 0.25 hr by rotarod test; type: toxicity, organism-based; design: dose 100 mg/kg, route intraperitoneal; settings: in vivo
[29] = test system: Mus musculus; experiment: Anticonvulsant activity in albino CF1 mouse assessed as protection against maximal electroshock-induced seizures at 30 mg/kg, ip after 4 hrs; type: functional, organism-based; design: dose 30 mg/kg; in short: as §3
[30] = test system: Mus musculus; experiment: Neurotoxicity in albino CF1 mouse assessed as minimal motor impairment at 100 mg/kg, ip after 4 hrs by rotarod test; type: toxicity, organism-based; design: dose 100 mg/kg, route intraperitoneal; settings: in vivo; in short: as §3
[31] = test system: Rattus norvegicus; experiment: Neurotoxicity in pilocarpine-induced status epilepticus Sprague-Dawley albino rat model assessed as minimal motor impairment at 100 mg/kg, ip after 4 hrs by rotarod test; type: toxicity, organism-based; design: dose 100 mg/kg, route intraperitoneal; settings: in vivo
[32] = test system: Mus musculus; experiment: Neurotoxicity in albino CF1 mouse assessed as minimal motor impairment at 300 mg/kg, ip after 0.5 hrs by rotarod test; type: toxicity, organism-based; design: dose 300 mg/kg, route intraperitoneal; settings: in vivo; in short: as §3
[33] = test system: Rattus norvegicus; experiment: Neurotoxicity in pilocarpine-induced status epilepticus Sprague-Dawley albino rat model assessed as minimal motor impairment at 30 mg/kg, ip after 4 hrs by rotarod test; type: toxicity, organism-based; design: dose 30 mg/kg, route intraperitoneal; settings: in vivo; in short: as §2
[34] = test system: Rattus norvegicus; experiment: Anticonvulsant activity in Sprague-Dawley albino rat assessed as protection against maximal electroshock-induced seizures at 30 mg/kg, po after 15 mins; type: functional, organism-based; design: dose 30 mg/kg; in short: as §1
[35] = test system: Rattus norvegicus; experiment: Neurotoxicity in pilocarpine-induced status epilepticus Sprague-Dawley albino rat model assessed as minimal motor impairment at 30 mg/kg, ip after 0.5 hrs by rotarod test; type: toxicity, organism-based; design: dose 30 mg/kg, route intraperitoneal; settings: in vivo; in short: as §2
[36] = test system: Rattus norvegicus; experiment: Anticonvulsant activity in Sprague-Dawley albino rat assessed as protection against maximal electroshock-induced seizures at 30 mg/kg, po after 4 hrs; type: functional, organism-based; design: dose 30 mg/kg; in short: as §1
[37] = test system: Rattus norvegicus; experiment: Neurotoxicity in pilocarpine-induced status epilepticus Sprague-Dawley albino rat model assessed as minimal motor impairment at 30 mg/kg, ip after 1 hr by rotarod test; type: toxicity, organism-based; design: dose 30 mg/kg, route intraperitoneal; settings: in vivo; in short: as §2
[38] = test system: Rattus norvegicus; experiment: Anticonvulsant activity in Sprague-Dawley albino rat assessed as protection against pilocarpine-induced status epilepticus at 130 mg/kg, ip administered 0 and 30 mins after status epilepticus onset
[39] = test system: Rattus norvegicus; experiment: Neurotoxicity in pilocarpine-induced status epilepticus Sprague-Dawley albino rat model assessed as minimal motor impairment at 300 mg/kg, ip after 4 hrs by rotarod test; type: toxicity, organism-based; design: dose 300 mg/kg, route intraperitoneal; settings: in vivo; in short: as §2
[40] = test system: Rattus norvegicus; experiment: Neurotoxicity in pilocarpine-induced status epilepticus Sprague-Dawley albino rat model assessed as minimal motor impairment at 30 mg/kg, ip after 2 hrs by rotarod test; type: toxicity, organism-based; design: dose 30 mg/kg, route intraperitoneal; settings: in vivo; in short: as §2
[41] = test system: Rattus norvegicus; experiment: Neurotoxicity in pilocarpine-induced status epilepticus Sprague-Dawley albino rat model assessed as minimal motor impairment at 30 mg/kg, ip after 0.25 hr by rotarod test; type: toxicity, organism-based; design: dose 30 mg/kg, route intraperitoneal; settings: in vivo; in short: as §2

| Compound | Activity [2] | Activity [3] | Activity [4] | Activity [5] | Activity [6] | Activity [7] | Activity [9] | Activity [10] | Activity [11] | Activity [12] | Activity [14] | Activity [16] | Activity [17] | Activity [18] | Activity [20] | Activity [21] | Activity [22] | Activity [25] | Activity [26] | Activity [27] | other results |
| --- | --- | --- | --- | --- | --- | --- | --- | --- | --- | --- | --- | --- | --- | --- | --- | --- | --- | --- | --- | --- | --- |
| CC(C)(C)COC(N)=O | Toxic | Non-toxic | inactive | Non-toxic | inactive | Non-toxic | inactive | inactive | inactive | Non-toxic | Toxic | Non-toxic | Non-toxic | Toxic | inactive | Non-toxic | inactive | inactive | inactive | inactive | Activity [1]: inactive; Activity [8]: Toxic; Activity [13]: Active; Activity [15]: inactive; Activity [19]: inactive; Activity [23]: Non-toxic; Activity [24]: inactive; Activity [28]: Non-toxic; Activity [29]: inactive; Activity [30]: Non-toxic; Activity [31]: Non-toxic; Activity [32]: Non-toxic |
| CC1(C)C(COC(N)=O)C1(C)C | Toxic | Non-toxic | Active | Non-toxic | inactive | Non-toxic | inactive | Active | inactive | Toxic | Toxic | Non-toxic | Toxic | Toxic | inactive | Non-toxic | inactive | inactive | inactive | inactive | Activity [33]: Non-toxic; Activity [1]: inactive; Activity [34]: inactive; Activity [35]: Non-toxic; Activity [8]: Toxic; Activity [36]: inactive; Activity [37]: Non-toxic; Activity [38]: inactive; Activity [15]: inactive; Activity [39]: Non-toxic; Activity [40]: Non-toxic; Activity [23]: Non-toxic; Activity [28]: Toxic; Activity [29]: inactive; Activity [30]: Non-toxic; Activity [31]: Non-toxic; Activity [41]: Non-toxic; Activity [32]: Toxic |
| CC(C)C(C)COC(N)=O (racemic) | Toxic | Non-toxic | Active | Non-toxic | inactive | Non-toxic | inactive | Active | inactive | Non-toxic | Toxic | Non-toxic | Non-toxic | Non-toxic | inactive | Non-toxic | inactive | inactive | inactive | inactive | Activity [13]: Active; Activity [39]: Non-toxic; Activity [28]: Non-toxic; Activity [29]: inactive; Activity [30]: Non-toxic; Activity [31]: Non-toxic; Activity [32]: Toxic |
